Measurements taken from ChEMBL document CHEMBL1649137, “Genetic analysis of factors affecting susceptibility of Bacillus subtilis to daptomycin” (2009).
Converted amounts (≈) assume the structure as drawn.

Columns and labels:
Bacillus subtilis [1] = assay: Decrease in yxeM gene expression in Bacillus subtilis W168 by microarray analysis; assay type: functional
Outline: (§1)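 W168 grown in Ca2+-supplemented Mueller-Hinton broth at 37°C to OD600 0.4, split, and one half exposed to 1 μg/ml daptomycin for 20 min. Total RNA from three biological replicates; cDNA labeled with Alexa Fluor 555/647 and co-hybridized at 42°C for 16–18 h. Genes with summed intensity <20 or SD > mean were dropped. Fold change is treated/untreated signal, from ≥6 spot measurements.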

Bacillus subtilis [2] = assay: Decrease in ywdD gene expression in Bacillus subtilis W168 by microarray analysis; assay type: functional; outline: as §1
Bacillus subtilis [3] = assay: Antibacterial activity against des gene-deficient Bacillus subtilis W168 mutant with alteration in membrane composition at 25 degC by liquid growth inhibition assay; assay type: functional
Outline: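 Mid-log cells diluted to 5 × 10^5 CFU/ml in Mueller-Hinton broth with 50 mg/liter Ca2+. At least 10 concentrations near the predicted MIC, plus an untreated control, present from the start. Growth followed by OD600. Inhibition: final 24 h OD600 <0.05. MIC is the mode of at least triplicates.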

Bacillus subtilis [4] = assay: Antibacterial activity against liaF gene-deficient Bacillus subtilis W168 mutant by liquid growth inhibition assay; assay type: functional
Outline: (§2)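 Daptomycin MIC by liquid growth inhibition. Overnight cultures diluted 1:100, grown to mid-log, rediluted to 5 × 10^5 CFU/ml in Mueller-Hinton broth with 50 mg/liter Ca2+. At least 10 concentrations near the predicted MIC, plus a no-drug control, added at start; 200 μl. OD600 read every 20 min for 24 h at 37°C with shaking. Inhibition: 24 h OD600 <0.05. MIC is the mode of at least triplicates.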

Bacillus subtilis [5] = assay: Induction of yocH gene expression in Bacillus subtilis W168 by microarray analysis; assay type: functional; outline: as §1
Bacillus subtilis [6] = assay: Induction of ywaC gene expression in Bacillus subtilis W168 by microarray analysis; assay type: functional
Outline: (§3)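 W168 cultures in Mueller-Hinton broth with 50 mg/liter Ca2+, 37°C with shaking, grown to mid-log phase (OD600 0.4) from a 1:1,000 overnight dilution. Split: one half given 1 μg/ml daptomycin for 20 min, the other left untreated. Total RNA from three biological replicates; cDNA labeled with Alexa Fluor 555 or 647 and hybridized 16 to 18 h at 42°C. Induction = treated/untreated signal intensity, duplicate spots on three arrays.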

Bacillus subtilis [7] = assay: Antibacterial activity against Bacillus subtilis CU1065 mutant by liquid growth inhibition assay; assay type: functional; outline: as §2
Bacillus subtilis [8] = assay: Decrease in ywhE gene expression in Bacillus subtilis W168 by microarray analysis; assay type: functional; outline: as §1
Bacillus subtilis [9] = assay: Decrease in yvpB gene expression in Bacillus subtilis W168 by microarray analysis; assay type: functional; outline: as §1
Bacillus subtilis [10] = assay: Antibacterial activity against sigXM gene-deficient Bacillus subtilis CU1065 double mutant by liquid growth inhibition assay; assay type: functional; outline: as §2
Bacillus subtilis [11] = assay: Antibacterial activity against sigW and pspA gene-deficient Bacillus subtilis CU1065 mutant by liquid growth inhibition assay; assay type: functional; outline: as §2
Bacillus subtilis [12] = assay: Decrease in yknU gene expression in Bacillus subtilis W168 by microarray analysis; assay type: functional; outline: as §1
Bacillus subtilis [13] = assay: Decrease in yvkN gene expression in Bacillus subtilis W168 by microarray analysis; assay type: functional; outline: as §1
Bacillus subtilis [14] = assay: Increase in yfiC gene expression in Bacillus subtilis W168 by microarray analysis
Bacillus subtilis [15] = assay: Decrease in ypeB gene expression in Bacillus subtilis W168 by microarray analysis; assay type: functional; outline: as §1
Bacillus subtilis [16] = assay: Antibacterial activity against yhcYZ gene-deficient Bacillus subtilis CU1065 mutant by liquid growth inhibition assay; assay type: functional; outline: as §2
Bacillus subtilis [17] = assay: Induction of maf gene expression in Bacillus subtilis W168 by microarray analysis; assay type: functional; outline: as §1
Bacillus subtilis [18] = assay: Antibacterial activity against sigXW gene-deficient Bacillus subtilis CU1065 double mutant by liquid growth inhibition assay; assay type: functional; outline: as §2
Bacillus subtilis [19] = assay: Antibacterial activity against liaIH, mprF and pspA gene-deficient Bacillus subtilis CU1065 mutant by liquid growth inhibition assay; assay type: functional; outline: as §2
Bacillus subtilis [20] = assay: Induction of liaS gene expression in Bacillus subtilis W168 by microarray analysis; assay type: functional; outline: as §1
Bacillus subtilis [21] = assay: Decrease in yvzA gene expression in Bacillus subtilis W168 by microarray analysis; assay type: functional; outline: as §1
Bacillus subtilis [22] = assay: Induction of ywrE gene expression in Bacillus subtilis W168 by microarray analysis; assay type: functional; outline: as §3
Bacillus subtilis [23] = assay: Antibacterial activity against Bacillus subtilis CU1066 with depletion in pgsA gene by liquid growth inhibition assay; assay type: functional; details: CU1065, in the assay text read “CU1065” for “CU1066”
Outline: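 Liquid growth inhibition in Mueller-Hinton broth with 50 mg/liter Ca2+. Overnight cultures diluted 1:100, grown to mid-log, rediluted to 5 × 10^5 CFU/ml, then given at least 10 daptomycin concentrations near the predicted MIC plus a drug-free control. OD600 read every 20 min for 24 h at 37°C with shaking. MIC is the mode of at least triplicates of the lowest concentration giving final OD600 <0.05.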

Bacillus subtilis [24] = assay: Decrease in hutM gene expression in Bacillus subtilis W168 by microarray analysis; assay type: functional; outline: as §1
Bacillus subtilis [25] = assay: Antibacterial activity against liaH gene-deficient Bacillus subtilis CU1065 mutant by liquid growth inhibition assay
Bacillus subtilis [26] = assay: Antibacterial activity against liaIHGFSR gene-deficient Bacillus subtilis W168 mutant by liquid growth inhibition assay; assay type: functional; outline: as §2
Bacillus subtilis [27] = assay: Antibacterial activity against liaH and sigW gene-deficient Bacillus subtilis CU1065 mutant by liquid growth inhibition assay; assay type: functional; outline: as §2
Bacillus subtilis [28] = assay: Induction of yhdL gene expression in Bacillus subtilis W168 by microarray analysis; assay type: functional; outline: as §1
Bacillus subtilis [29] = assay: Induction of liaG gene expression in Bacillus subtilis W168 by microarray analysis; assay type: functional; outline: as §1
Bacillus subtilis [30] = assay: Induction of ypbG gene expression in Bacillus subtilis W168 by microarray analysis; assay type: functional; outline: as §1
Bacillus subtilis [31] = assay: Induction of yebC gene expression in Bacillus subtilis W168 by microarray analysis; assay type: functional; outline: as §1
Bacillus subtilis [32] = assay: Induction of ydjP gene expression in Bacillus subtilis W168 by microarray analysis; assay type: functional; outline: as §1
Bacillus subtilis [33] = assay: Decrease in yvcB gene expression in Bacillus subtilis W168 by microarray analysis; assay type: functional; outline: as §1
Bacillus subtilis [34] = assay: Antibacterial activity against psd and mprF gene-deficient Bacillus subtilis CU1065 mutant by liquid growth inhibition assay; assay type: functional; outline: as §2
Bacillus subtilis [35] = assay: Antibacterial activity against sigX gene-deficient Bacillus subtilis CU1065 mutant by liquid growth inhibition assay; assay type: functional; outline: as §2
Bacillus subtilis [36] = assay: Induction of bcrC gene expression in Bacillus subtilis W168 by microarray analysis; assay type: functional; outline: as §1
Bacillus subtilis [37] = assay: Decrease in ydgK gene expression in Bacillus subtilis W168 by microarray analysis; assay type: functional; outline: as §1
Bacillus subtilis [38] = assay: Antibacterial activity against des gene-deficient Bacillus subtilis W168 mutant by liquid growth inhibition assay; assay type: functional; outline: as §2
Bacillus subtilis [39] = assay: Antibacterial activity against Bacillus subtilis CU1065 mutant with mprF gene overexpression by liquid growth inhibition assay; assay type: functional; outline: as §2
Bacillus subtilis [40] = assay: Antibacterial activity against Bacillus subtilis W168 mutant by liquid growth inhibition assay; assay type: functional; outline: as §2
Bacillus subtilis [41] = assay: Decrease in ywdE gene expression in Bacillus subtilis W168 by microarray analysis; assay type: functional; outline: as §1
Bacillus subtilis [42] = assay: Induction of yvrI gene expression in Bacillus subtilis W168 by microarray analysis; assay type: functional; outline: as §3
Bacillus subtilis [43] = assay: Antibacterial activity against des and pspA gene-deficient Bacillus subtilis W168 mutant by liquid growth inhibition assay

CCCCCCCCCC(=O)N[C@@H](Cc1c[nH]c2ccccc12)C(=O)N[C@H](CC(N)=O)C(=O)N[C@@H](CC(=O)O)C(=O)N[C@@H]1C(=O)NCC(=O)N[C@@H](CCCN)C(=O)N[C@@H](CC(=O)O)C(=O)N[C@H](C)C(=O)N[C@@H](CC(=O)O)C(=O)NCC(=O)N[C@H](CO)C(=O)N[C@@H]([C@H](C)CC(=O)O)C(=O)N[C@@H](CC(=O)c2ccccc2N)C(=O)O[C@@H]1C
fold change (FC) (Bacillus subtilis [1]): 0.4 | fold change (FC) (Bacillus subtilis [2]): 5.3 | MIC (Bacillus subtilis [3]): 0.4 µg/mL (≈ 0.247 µM) | MIC (Bacillus subtilis [4]): 1 µg/mL (≈ 0.617 µM) | fold change (FC) (Bacillus subtilis [5]): 0.5 | fold change (FC) (Bacillus subtilis [6]): 3.5 | MIC (Bacillus subtilis [7]): 1 µg/mL (≈ 0.617 µM) | fold change (FC) (Bacillus subtilis [8]): 0.4 | fold change (FC) (Bacillus subtilis [9]): 14 | MIC (Bacillus subtilis [10]): 0.6 µg/mL (≈ 0.37 µM) | MIC (Bacillus subtilis [11]): 0.8 µg/mL (≈ 0.494 µM) | fold change (FC) (Bacillus subtilis [12]): 7.8 | fold change (FC) (Bacillus subtilis [13]): 26 | fold change (FC) (Bacillus subtilis [14]): 3.5 | fold change (FC) (Bacillus subtilis [15]): 3.1 | MIC (Bacillus subtilis [16]): 0.8 µg/mL (≈ 0.494 µM) | fold change (FC) (Bacillus subtilis [17]): 2.5 | MIC (Bacillus subtilis [18]): 0.9 µg/mL (≈ 0.555 µM) | MIC (Bacillus subtilis [19]): 0.2 µg/mL (≈ 0.123 µM) | fold change (FC) (Bacillus subtilis [20]): 126 | fold change (FC) (Bacillus subtilis [21]): 10 | fold change (FC) (Bacillus subtilis [22]): 2.1 | MIC (Bacillus subtilis [23]): 8 µg/mL (≈ 4.94 µM) | fold change (FC) (Bacillus subtilis [24]): 3.2 | MIC (Bacillus subtilis [25]): 0.4 µg/mL (≈ 0.247 µM) | MIC (Bacillus subtilis [26]): 0.3 µg/mL (≈ 0.185 µM) | MIC (Bacillus subtilis [27]): 0.3 µg/mL (≈ 0.185 µM) | fold change (FC) (Bacillus subtilis [28]): 2.5 | fold change (FC) (Bacillus subtilis [29]): 283 | fold change (FC) (Bacillus subtilis [30]): 3.6 | fold change (FC) (Bacillus subtilis [31]): 3.6 | fold change (FC) (Bacillus subtilis [32]): 2 | fold change (FC) (Bacillus subtilis [33]): 27 | MIC (Bacillus subtilis [34]): 0.9 µg/mL (≈ 0.555 µM) | MIC (Bacillus subtilis [35]): 1 µg/mL (≈ 0.617 µM) | fold change (FC) (Bacillus subtilis [36]): 3.1 | fold change (FC) (Bacillus subtilis [37]): 0.5 | MIC (Bacillus subtilis [38]): 0.9 µg/mL (≈ 0.555 µM) | MIC (Bacillus subtilis [39]): 1.3 µg/mL (≈ 0.802 µM) | MIC (Bacillus subtilis [40]): 1 µg/mL (≈ 0.617 µM) | fold change (FC) (Bacillus subtilis [41]): 9.9 | fold change (FC) (Bacillus subtilis [42]): 574 | MIC (Bacillus subtilis [43]): 0.9 µg/mL (≈ 0.555 µM)
